Source: ChEMBL document CHEMBL4261518, “Side chain-functionalized aniline-derived ursolic acid derivatives as multidrug resistance reversers that block the nuclear factor-kappa B (NF-κB) pathway and cell proliferation” (Medchemcomm, 2017)

Tests used:
[1] = Cytotoxicity against human NCI-H460/DOX cells after 48 hrs by MTT assay; type: functional, cell-based; settings: NCI-H460, 48 h
How it was run: (§1)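 Cells grown overnight in DMEM + 10% FBS at 37 °C under 5% CO2, then given a range of compound concentrations for 48 h. MTT added for about 4 h, medium replaced by DMSO, absorbance read at 570/630 nm. IC50 reported as mean ± SD of five independent experiments.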

[2] = system: HepG2; assay: Cytotoxicity against human HepG2 cells after 48 hrs by MTT assay; type: functional, cell-based; settings: HepG2, 48 h; how it was run: as §1
[3] = Cytotoxicity against human HepG2/DOX cells after 48 hrs by MTT assay; type: functional, cell-based; how it was run: as §1
[4] = system: MGC-803; assay: Cytotoxicity against human MGC803 cells after 48 hrs by MTT assay; type: functional, cell-based; settings: MGC-803, 48 h; how it was run: as §1
[5] = Cytotoxicity against human SPCA2 cells after 48 hrs by MTT assay; type: functional, cell-based; settings: SPCA2, 48 h; how it was run: as §1
[6] = system: NCI-H460; assay: Cytotoxicity against human NCI-H460 cells after 48 hrs by MTT assay; type: functional, cell-based; settings: NCI-H460, 48 h; how it was run: as §1
[7] = system: A549; assay: Cytotoxicity against human A549 cells after 48 hrs by MTT assay; type: functional, cell-based; settings: A549, 48 h; how it was run: as §1
[8] = system: T-24; assay: Cytotoxicity against human T24 cells after 48 hrs by MTT assay; type: functional, cell-based; settings: T-24, 48 h; how it was run: as §1
[9] = system: L02; assay: Cytotoxicity against human HL7702 cells after 48 hrs by MTT assay; type: cell-based; settings: L02, 48 h; how it was run: as §1
[10] = Inhibition of TNFalpha-induced NF-kB (unknown origin) activation expressed in human NCI-H460 cells after 7 hrs by luciferase reporter gene assay; type: cell-based; settings: NCI-H460, 7 h
How it was run: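 NCI-H460 cells transiently co-transfected with pNF-κB-Luc reporter and pSV-β-galactosidase internal control by lipofectamine. Medium changed after 6 h, then 6 h further culture. TNF-α (15 ng ml–1) plus compound given together for 7 h. Luciferase ratio to TNF-α-only cells, corrected for non-TNF background and viability. IC50 from sigmoidal variable-slope fit.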

[11] = system: NCI-H460; assay: Cytotoxicity against human NCI-H460 cells harboring pNF-kB-Luc assessed as reduction in cell viability after 7 hrs by MTT assay relative to control; set-up: concentration or dose not given beside the values; settings: nci-h460, 7 h

Compound	IC50 [1]	IC50 [2]	IC50 [3]	IC50 [4]	IC50 [5]	IC50 [6]	IC50 [7]	IC50 [8]	IC50 [9]	IC50 [10]	Activity [11]
COc1cccc2c1C(=O)c1c(O)c3c(c(O)c1C2=O)C[C@@](O)(C(=O)CO)C[C@@H]3O[C@H]1C[C@H](N)[C@H](O)[C@H](C)O1 [DOXORUBICIN]	> 50 µM	6.91 µM	> 50 µM	–	–	–	–	–	–	–	–
CC(=O)O[C@H]1CC[C@]2(C)[C@H]3CC=C4[C@@H]5[C@@H](C)[C@H](C)CC[C@]5(C(=O)Nc5cccc(C)c5)CC[C@@]4(C)[C@]3(C)CC[C@H]2C1(C)C	–	–	–	> 50 µM	> 50 µM	> 50 µM	> 50 µM	> 50 µM	> 50 µM	–	–
COc1cccc(NC(=O)[C@]23CC[C@@H](C)[C@H](C)[C@H]2C2=CC[C@@H]4[C@@]5(C)CC[C@H](OC(C)=O)C(C)(C)[C@@H]5CC[C@@]4(C)[C@]2(C)CC3)c1	–	–	–	> 50 µM	> 50 µM	> 50 µM	> 50 µM	> 50 µM	> 50 µM	–	–
C[C@H]1[C@H](C)CC[C@]2(C(=O)N3CCN(C)CC3)CC[C@]3(C)C(=CC[C@@H]4[C@@]5(C)CCC(=O)C(C)(C)[C@@H]5CC[C@]43C)[C@H]12	–	–	–	25.6 µM	22.4 µM	19.2 µM	23.4 µM	27.2 µM	> 50 µM	15.5 µM	< 5%
Cc1cccc(NC(=O)[C@]23CC[C@@H](C)[C@H](C)[C@H]2C2=CC[C@@H]4[C@@]5(C)CCC(=O)C(C)(C)[C@@H]5CC[C@@]4(C)[C@]2(C)CC3)c1	–	–	–	> 50 µM	> 50 µM	> 50 µM	> 50 µM	> 50 µM	> 50 µM	–	–
COc1cc(NC(=O)[C@]23CC[C@@H](C)[C@H](C)[C@H]2C2=CC[C@@H]4[C@@]5(C)CCC(=O)C(C)(C)[C@@H]5CC[C@@]4(C)[C@]2(C)CC3)cc(OC)c1OC	–	–	–	40.1 µM	29.9 µM	34.3 µM	41.2 µM	39.8 µM	> 50 µM	> 20 µM	< 5%
COc1ccc(NC(=O)[C@]23CC[C@@H](C)[C@H](C)[C@H]2C2=CC[C@@H]4[C@@]5(C)CCC(=O)C(C)(C)[C@@H]5CC[C@@]4(C)[C@]2(C)CC3)cc1	–	–	–	29.7 µM	21.1 µM	28.1 µM	39.9 µM	32.5 µM	> 50 µM	> 20 µM	< 5%
COc1ccc(NC(=O)[C@]23CC[C@@H](C)[C@H](C)[C@H]2C2=CC[C@@H]4[C@@]5(C)CC[C@H](OC(C)=O)C(C)(C)[C@@H]5CC[C@@]4(C)[C@]2(C)CC3)cc1OC	–	–	–	27.8 µM	12.9 µM	11.9 µM	22.9 µM	24.7 µM	> 50 µM	10.1 µM	< 5%
COc1cccc(NC(=O)COC(=O)[C@]23CC[C@@H](C)[C@H](C)[C@H]2C2=CC[C@@H]4[C@@]5(C)CCC(=O)C(C)(C)[C@@H]5CC[C@@]4(C)[C@]2(C)CC3)c1	–	–	–	> 50 µM	> 50 µM	> 50 µM	> 50 µM	> 50 µM	> 50 µM	–	–
COc1ccc(NC(=O)COC(=O)[C@]23CC[C@@H](C)[C@H](C)[C@H]2C2=CC[C@@H]4[C@@]5(C)CCC(=O)C(C)(C)[C@@H]5CC[C@@]4(C)[C@]2(C)CC3)cc1	–	–	–	27.9 µM	19.4 µM	17.6 µM	24.6 µM	26.2 µM	> 50 µM	16 µM	< 5%
C[C@H]1[C@H](C)CC[C@]2(C(=O)O)CC[C@]3(C)C(=CC[C@@H]4[C@@]5(C)CC[C@H](O)C(C)(C)[C@@H]5CC[C@]43C)[C@H]12 [URSOLIC ACID]	–	–	–	27.6 µM	30.2 µM	32.2 µM	–	–	> 50 µM	> 20 µM	< 5%
COc1ccc(NC(=O)COC(=O)[C@]23CC[C@@H](C)[C@H](C)[C@H]2C2=CC[C@@H]4[C@@]5(C)CCC(=O)C(C)(C)[C@@H]5CC[C@@]4(C)[C@]2(C)CC3)cc1OC	–	–	–	38.2 µM	18.9 µM	22.8 µM	35.2 µM	27.7 µM	> 50 µM	> 20 µM	< 5%
CC[C@@]1(O)C(=O)OCc2c1cc1n(c2=O)Cc2cc3cc(O)ccc3nc2-1 [HYDROXYCAMPTOTHECIN]	–	–	–	–	12.6 µM	16.6 µM	2.75 µM	–	12.8 µM	–	–
COc1cc(NC(=O)COC(=O)[C@]23CC[C@@H](C)[C@H](C)[C@H]2C2=CC[C@@H]4[C@@]5(C)CCC(=O)C(C)(C)[C@@H]5CC[C@@]4(C)[C@]2(C)CC3)cc(OC)c1OC	–	–	–	38.7 µM	27.9 µM	39.6 µM	35.8 µM	37.8 µM	> 50 µM	> 20 µM	< 5%
COc1ccc(NC(=O)[C@]23CC[C@@H](C)[C@H](C)[C@H]2C2=CC[C@@H]4[C@@]5(C)CCC(=O)C(C)(C)[C@@H]5CC[C@@]4(C)[C@]2(C)CC3)cc1OC	–	–	–	32.5 µM	28.4 µM	30.2 µM	38.7 µM	37.3 µM	> 50 µM	> 20 µM	< 5%
Cc1cccc(NC(=O)COC(=O)[C@]23CC[C@@H](C)[C@H](C)[C@H]2C2=CC[C@@H]4[C@@]5(C)CCC(=O)C(C)(C)[C@@H]5CC[C@@]4(C)[C@]2(C)CC3)c1	–	–	–	> 50 µM	> 50 µM	> 50 µM	> 50 µM	> 50 µM	> 50 µM	–	–
Cc1ccccc1NC(=O)COC(=O)[C@]12CC[C@@H](C)[C@H](C)[C@H]1C1=CC[C@@H]3[C@@]4(C)CCC(=O)C(C)(C)[C@@H]4CC[C@@]3(C)[C@]1(C)CC2	–	–	–	16.2 µM	18.7 µM	14 µM	16.2 µM	17.8 µM	> 50 µM	16.2 µM	< 5%
COc1cc(NC(=O)[C@]23CC[C@@H](C)[C@H](C)[C@H]2C2=CC[C@@H]4[C@@]5(C)CC[C@H](OC(C)=O)C(C)(C)[C@@H]5CC[C@@]4(C)[C@]2(C)CC3)cc(OC)c1OC	–	–	–	37.2 µM	28.7 µM	21.1 µM	36.5 µM	30.5 µM	> 50 µM	14.8 µM	< 5%
Cc1ccc(NC(=O)[C@]23CC[C@@H](C)[C@H](C)[C@H]2C2=CC[C@@H]4[C@@]5(C)CCC(=O)C(C)(C)[C@@H]5CC[C@@]4(C)[C@]2(C)CC3)cc1C	–	–	–	21.4 µM	22.5 µM	19.4 µM	20.9 µM	24.6 µM	> 50 µM	15.2 µM	< 5%
